Active and inactive are the calls of the source.
Experiments:
[1] = Negative inotropic activity against potassium-induced contraction in guinea pig left atrium assessed as decrease in developed tension; assay type: functional, tissue-based; conditions: Cavia porcellus, Cardiac atrium
[2] = Antiarrhythmic activity in sinusoidal alternating current-induced guinea pig left atrium assessed as increase in current strength at which extra beats occur at 50 uM measured every 30 mins; assay type: functional, Cavia porcellus, Cardiac atrium
Method in brief: (§1)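 Isolated guinea pig left atria, electrically driven at 1 Hz, were exposed to sinusoidal alternating current to induce arrhythmia. The read-out was the rise in the ac-arrhythmia threshold over concentrations up to 100 μM.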

[3] = tested on: Aorta; assay: Vasorelaxant activity in potassium depolarized guinea pig aortic strip assessed as inhibition of calcium-induced contraction at 100 uM; assay type: functional; conditions: Cavia porcellus
[4] = Negative inotropic activity against potassium-induced contraction in guinea pig left atrium assessed as decrease in developed tension at 0.1 uM relative to control; assay type: functional, Cavia porcellus, Cardiac atrium; set-up: scale not given: the % may be the effect or the level left
[5] = species on record: Cavia porcellus; assay: Agonist activity at muscarinic M2 receptor in guinea pig left atrium assessed as negative ionotropic activity in presence of carbachol; assay type: functional, tissue-based; conditions: Cardiac atrium
[6] = Cardioprotective effect in Langendorff perfused guinea pig spontaneously beating […] assessed as atrioventicular conduction time at 0.01 uM (RVb = 50 to 55 +/- 1 to 4 ms); assay type: functional; conditions: Cavia porcellus
Method in brief: (§2)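 Whole guinea pig hearts were Langendorff-perfused and their ECG recorded at graded concentrations. Intervals read were PR (atrioventricular conduction time), QT (ventricular action potential duration) and QRS (intraventricular conduction time).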

[7] = tested on: Heart; assay: Cardioprotective effect in Langendorff perfused guinea pig spontaneously beating […] assessed as heart rat at 10 uM (RVb = 175 to 190 +/- 5 to 11 bpm); assay type: functional, Cavia porcellus
[8] = tested on: Heart; assay: Cardioprotective effect in Langendorff perfused guinea pig spontaneously beating […] assessed as heart rat at 0.01 uM (RVb = 175 to 190 +/- 5 to 11 bpm); assay type: functional, Cavia porcellus
[9] = Cardioprotective effect in Langendorff perfused guinea pig spontaneously beating […] assessed as intraventicular conduction time at 1 uM (RVb = 19 to 24 +/- 1 to 2 ms); assay type: functional; conditions: Cavia porcellus; method in brief: as §2
[10] = tested on: Heart; assay: Cardioprotective effect in Langendorff perfused guinea pig spontaneously beating […] assessed as heart rat at 0.001 uM (RVb = 175 to 190 +/- 5 to 11 bpm); assay type: functional, Cavia porcellus
[11] = Cardioprotective effect in Langendorff perfused guinea pig spontaneously beating […] assessed as atrioventicular conduction time at 10 uM (RVb = 50 to 55 +/- 1 to 4 ms); assay type: functional; conditions: Cavia porcellus; method in brief: as §2
[12] = species on record: Cavia porcellus; assay: Negative inotropic activity in guinea pig longitudinal smooth muscle assessed as inhibition of calcium-induced contraction at 1 uM; assay type: functional
[13] = Cardioprotective effect in Langendorff perfused guinea pig spontaneously beating […] assessed as duration of ventricular action potential at 10 uM (RVb = 140 to 161 +/- 2 to 8 ms); assay type: functional, Cavia porcellus, Cardiac ventricle; method in brief: as §2
[14] = Cardioprotective effect in Langendorff perfused guinea pig spontaneously beating […] assessed as intraventicular conduction time at 10 uM (RVb = 19 to 24 +/- 1 to 2 ms); assay type: functional; conditions: Cavia porcellus; method in brief: as §2
[15] = Cardioprotective effect in Langendorff perfused guinea pig spontaneously beating […] assessed as intraventicular conduction time at 0.001 uM (RVb = 19 to 24 +/- 1 to 2 ms); assay type: functional; conditions: Cavia porcellus; method in brief: as §2
[16] = Cardioprotective effect in Langendorff perfused guinea pig spontaneously beating […] assessed as intraventicular conduction time at 0.01 uM (RVb = 19 to 24 +/- 1 to 2 ms); assay type: functional; conditions: Cavia porcellus; method in brief: as §2
[17] = tested on: Aorta; assay: Negative inotropic activity in potassium depolarized guinea pig aortic strip assessed as inhibition of calcium-induced contraction at 1 uM; assay type: functional, tissue-based; conditions: Cavia porcellus
[18] = tested on: Heart; assay: Cardioprotective effect in Langendorff perfused guinea pig spontaneously beating […] assessed as heart rat at 0.1 uM (RVb = 175 to 190 +/- 5 to 11 bpm); assay type: functional, Cavia porcellus
[19] = Cardioprotective effect in Langendorff perfused guinea pig spontaneously beating […] assessed as duration of ventricular action potential at 0.1 uM (RVb = 140 to 161 +/- 2 to 8 ms); assay type: functional, Cavia porcellus, Cardiac ventricle; method in brief: as §2
[20] = Cardioprotective effect in Langendorff perfused guinea pig spontaneously beating […] assessed as duration of ventricular action potential at 1 uM (RVb = 140 to 161 +/- 2 to 8 ms); assay type: functional, Cavia porcellus, Cardiac ventricle; method in brief: as §2
[21] = Negative inotropic activity against potassium-induced contraction in guinea pig left atrium assessed as decrease in developed tension at 5 uM relative to control; assay type: functional, Cavia porcellus, Cardiac atrium; set-up: scale not given: the % may be the effect or the level left
[22] = tested on: Heart; assay: Cardioprotective effect in Langendorff perfused guinea pig spontaneously beating […] assessed as heart rat at 1 uM (RVb = 175 to 190 +/- 5 to 11 bpm); assay type: functional, Cavia porcellus
[23] = Cardioprotective effect in Langendorff perfused guinea pig spontaneously beating […] assessed as atrioventicular conduction time at 1 uM (RVb = 50 to 55 +/- 1 to 4 ms); assay type: functional; conditions: Cavia porcellus; method in brief: as §2
[24] = Cardioprotective effect in Langendorff perfused guinea pig spontaneously beating […] assessed as duration of ventricular action potential at 0.001 uM (RVb = 140 to 161 +/- 2 to 8 ms); assay type: functional, Cavia porcellus, Cardiac ventricle; method in brief: as §2
[25] = Negative chronotropic activity against potassium-induced contraction in guinea pig left atrium assessed as decrease atrial rate at 100 uM relative to control; assay type: functional, Cavia porcellus, Cardiac atrium; set-up: scale not given: the % may be the effect or the level left
[26] = Cardioprotective effect in Langendorff perfused guinea pig spontaneously beating […] assessed as intraventicular conduction time at 0.1 uM (RVb = 19 to 24 +/- 1 to 2 ms); assay type: functional; conditions: Cavia porcellus; method in brief: as §2
[27] = Cardioprotective effect in Langendorff perfused guinea pig spontaneously beating […] assessed as atrioventicular conduction time at 0.001 uM (RVb = 50 to 55 +/- 1 to 4 ms); assay type: functional; conditions: Cavia porcellus; method in brief: as §2
[28] = Antiarrhythmic activity in sinusoidal alternating current-induced guinea pig left atrium assessed as increase in current strength at which extra beats occur at 10 uM measured every 30 mins; assay type: functional, Cavia porcellus, Cardiac atrium; method in brief: as §1
[29] = Cardioprotective effect in Langendorff perfused guinea pig spontaneously beating […] assessed as atrioventicular conduction time at 0.1 uM (RVb = 50 to 55 +/- 1 to 4 ms); assay type: functional; conditions: Cavia porcellus; method in brief: as §2
[30] = Antiarrhythmic activity in sinusoidal alternating current-induced guinea pig left atrium assessed as increase in current strength at which extra beats occur measured every 30 mins; assay type: functional, tissue-based; conditions: Cavia porcellus, Cardiac atrium, 0.5 h; method in brief: as §1
[31] = Cardioprotective effect in Langendorff perfused guinea pig spontaneously beating […] assessed as duration of ventricular action potential at 0.01 uM (RVb = 140 to 161 +/- 2 to 8 ms); assay type: functional, Cavia porcellus, Cardiac ventricle; method in brief: as §2
[32] = tested on: Aorta; assay: Vasorelaxant activity in potassium depolarized guinea pig aortic strip assessed as inhibition of calcium-induced contraction at 50 uM; assay type: functional; conditions: Cavia porcellus
[33] = Negative chronotropic activity against potassium-induced contraction in guinea pig left atrium assessed as decrease atrial rate; assay type: functional, tissue-based; conditions: Cavia porcellus, Cardiac atrium
[34] = Negative inotropic activity against potassium-induced contraction in guinea pig left atrium assessed as decrease in developed tension at 10 uM relative to control; assay type: functional, Cavia porcellus, Cardiac atrium; set-up: scale not given: the % may be the effect or the level left
[35] = Negative chronotropic activity against potassium-induced contraction in guinea pig left atrium assessed as decrease atrial rate at 50 uM relative to control; assay type: functional, Cavia porcellus, Cardiac atrium; set-up: scale not given: the % may be the effect or the level left
[36] = Negative inotropic activity against potassium-induced contraction in guinea pig left atrium assessed as decrease in developed tension at 50 uM relative to control; assay type: functional, Cavia porcellus, Cardiac atrium; set-up: scale not given: the % may be the effect or the level left
[37] = Negative chronotropic activity against potassium-induced contraction in guinea pig left atrium assessed as decrease atrial rate at 0.5 uM relative to control; assay type: functional, Cavia porcellus, Cardiac atrium; set-up: scale not given: the % may be the effect or the level left

`Cc1cc(C)c(NC(=O)C[C@@H]2CCCN3CCCC[C@H]23)c(C)c1` showed an EC50 [1] of 10 nM, an Activity [2] of 49% and an inhibition at 100 µM [3] of 2%. It also gave an Activity [4] of 54%.
With `C[N+](C)(C)CCOC(N)=O` the inhibition [5] was “inactive”.
For `COc1cc(NC(C)=O)c(Cl)cc1C(=O)NC[C@@H]1CCCN2CCCC[C@H]12`, the AV conduction time [6] was 54 ms, the Activity [7] was 165 bpm and the Activity [8] was 170 bpm. It also gave an EC50 [1] of 18 nM, an intraventricular conduction time [9] of 22 ms and an Activity [10] of 172 bpm. The AV conduction time [11] was 56 ms, the inhibition [12] was “inactive” and the Activity [13] was 155 ms. For the same compound, the intraventricular conduction time [14] was 22 ms, the intraventricular conduction time [15] was 20 ms and the intraventricular conduction time [16] was 20 ms. The inhibition [17] was “inactive”, the Activity [18] was 168 bpm and the Activity [19] was 150 ms. For the same compound, the Activity [20] was 152 ms, the Activity [21] was 93% and the Activity [22] was 167 bpm. For the same compound, the AV conduction time [23] was 56 ms, the inhibition at 100 µM [3] was 4% and the Activity [24] was 139 ms. For the same compound, the Activity [25] was 6%, the intraventricular conduction time [26] was 21 ms and the AV conduction time [27] was 52 ms. It also gave an Activity [28] of 84%, an AV conduction time [29] of 53 ms and an EC50 [30] of 0.24 µM. It also gave an Activity [31] of 141 ms.
`CCN(CC)CC(=O)Nc1c(C)cccc1C` [LIDOCAINE] gave an inhibition at 50 µM [32] of 14%.
Work on `Cc1cc(C(=O)c2ccccc2)ccc1NC(=O)C[C@@H]1CCCN2CCCC[C@H]12` yielded an AV conduction time [6] of 54 ms, an Activity [7] of 137 bpm and an EC50 [33] of 6.14 µM. The Activity [8] was 171 bpm, the EC50 [1] was 44 nM and the intraventricular conduction time [9] was 22 ms. The Activity [10] was 177 bpm, the AV conduction time [11] was 57 ms and the Activity [2] was 64%. The Activity [13] was 170 ms, the intraventricular conduction time [14] was 25 ms and the intraventricular conduction time [15] was 23 ms. For the same compound, the intraventricular conduction time [16] was 20 ms, the Activity [18] was 158 bpm and the Activity [19] was 155 ms. The Activity [20] was 162 ms, the Activity [22] was 145 bpm and the AV conduction time [23] was 56 ms. It also gave an Activity [24] of 158 ms, an Activity [25] of 59% and an intraventricular conduction time [26] of 23 ms. It also gave an AV conduction time [27] of 54 ms, an Activity [34] of 79% and an AV conduction time [29] of 53 ms. It also gave an EC50 [30] of 0.15 µM and an Activity [31] of 154 ms.
With `Cc1cccc(C)c1OC[C@@H]1CCCN2CCCC[C@H]12` the inhibition at 100 µM [3] was 26%.
Compound `COc1cc(N)c(Cl)cc1C(=O)NC[C@@H]1CCCN2CCCC[C@H]12` has an EC50 [1] of 350 nM, an Activity [2] of 113% and an Activity [35] of 22%. The Activity [36] was 95%, the inhibition at 100 µM [3] was 6% and the EC50 [30] was 6.73 µM.
Work on `CC(=O)Nc1ccc(C(=O)NC[C@@H]2CCCN3CCCC[C@H]23)cc1` yielded an EC50 [1] of 56 nM and an Activity [37] of 14%.
`Cc1cc(C)c(NCC[C@@H]2CCCN3CCCC[C@H]23)c(C)c1` gave an EC50 [1] of 34 nM, an Activity [35] of 44% and an inhibition at 100 µM [3] of 37%. The Activity [34] was 89%, the Activity [28] was 63% and the EC50 [30] was 8.15 µM.
